An excerpt weighted towards active compounds, which were near 3% of everything screened.
T cruzi inh = blocks replication of Trypanosoma cruzi; AID 1885; hit rate 1.4% among 300,000; inhibition, % (test concentration not listed); T. cruzi beta-gal in NIH3T3, luminescence, 90 h;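 active = mean inhibition across valid replicates above about 55%, limit read from the data; inconclusive = mean below that limit but half or more replicates reach it; inactive = mean below it, under half of replicates reach it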;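 also: signal also drops with host cell toxicity which is not excluded here; higher percent means less beta-gal luminescence so fewer parasites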
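Assay system: NIH/3T3 fibroblasts plus reporter T. cruzi. Amount: NIH/3T3 cells, 5,000 per well. Buffer or medium: DMEM, 2% fetal bovine serum. Doses: compound pinned at 50 nL/well, DMSO. Schedule: ≥90 h infection period, 3 h prior cell attachment. Signal: luminescent β-galactosidase signal after 60 min lysis. Read-out: parasite load inhibition, %.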
HSF1 activator = increases HSF-1 driven luciferase reporter signal; NIH3T3-HGL HSF-1 luciferase reporter, MG132, 8 h; 100% = twice DMSO control signal; activation, % at 9 µM; hit rate 1.7% among 300,000;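 active = mean replicate activation of at least 50% with a set share of replicates each reaching 50%; inconclusive = only one of those two conditions met; inactive = mean below 50% and too few replicates reaching it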
N-glyco inh = blocks N-linked glycosylation in D54 reporter cells. D54 ERlucT glycosylation luciferase reporter, 24 h; percent of 100 nM tunicamycin response. reporter increase, % at 12.5 µM. hit rate 0.23% among 360,000;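 active = mean luciferase reporter signal, scaled so untreated is 0 and the glycosylation-blocking control 100, at or above a set limit in every replicate; inconclusive = mean reaches the limit but not every replicate does; inactive = mean below the limit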;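 also: luciferase carries N-glycosylation sites so blocking glycosylation raises the light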
PvdQ acylase = P. aeruginosa PvdQ acylase inhibition | purified PvdQ acylase, fluorescence plate reader | hit rate 0.063% among 340,000 | inhibition, % at 10 µM; in the data active = inhibition above about 30%, passing the limit was not always enough; inconclusive = no clear call, values can overlap the other calls
PfHsp90 yeast 2 = growth inhibition of yeast expressing Plasmodium Hsp90. S. cerevisiae expressing PfHsp90, BacTiter-Glo ATP, 48 h; yeast lacking PDR1 and PDR3 efflux regulators. hit rate 0.32% among 310,000. AID 504621. inhibition, % at 9.4 µM;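 active = every replicate shows inhibition above about 80%, whatever the replicate mean, limit read from the data; inconclusive = mean inhibition reaches the set limit but some replicate falls short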
CaV13 ICDI inh = Disruptors of the CACNA1D IQ motif to Ca2+-dependent inactivation inhibitor domain association, primary screening, Förster resonance energy transfer in intact living … | HEK cells, CFP/YFP FRET ICDI-IQ, plate reader, 10 min; percent FRET-ratio fall versus neutral wells | inhibition, % at 12.3 µM | hit rate 0.098% among 340,000 | AID 743397;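 active = mean replicate inhibition of at least 30% and at least 1% of replicates passing that level; inconclusive = only one of the two criteria is met; inactive = neither criterion is met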
Large screens that a line does not name were inactive.

O=C(C(=O)N1CCC(CNS(=O)(=O)c2cc(C(F)(F)F)cc(C(F)(F)F)c2)CC1)c1cc2ccccc2o1	none (no result: T cruzi inh, HSF1 activator, N-glyco inh, PvdQ acylase, PfHsp90 yeast 2)
CCOC(=O)C1CCCN(C2CC(=O)N(c3cccc(C(F)(F)F)c3)C2=O)C1 (stereo not given)	PfHsp90 yeast 2 120
Cc1ccc(-n2nc(C)c3c2OC(N)=C(C#N)C3c2ccncc2)cc1 (stereo not given)	HSF1 activator 62
Cc1sc(NC(=O)c2ccco2)c(CN2CCN(c3ccccn3)CC2)c1C	none (no result: CaV13 ICDI inh)
COc1cc(C(=O)NCCNc2nc3c(C)cccc3cc2C#N)cc(OC)c1OC	none (no result: T cruzi inh, HSF1 activator, PvdQ acylase, PfHsp90 yeast 2)
Cc1cc(C)n2c(=O)c3ccc(Cl)cc3nc2c1C#N	none
O=C(N/N=C/C=C\c1ccco1)c1ccccn1	HSF1 activator 62
Cc1ccc(CCNC(=O)Cn2cccc2)cc1	HSF1 activator 52 (no result: PfHsp90 yeast 2)
O=C(Nc1ccc2c(c1)CCC2)c1cccs1	HSF1 activator 55
COc1cccc(-c2cc(C(=O)Nc3ccc(N(C)C(C)=O)cc3)c3cc(Br)ccc3n2)c1	T cruzi inh 61
CCOC(=O)C(C)(C)Sc1ncnc2nc[nH]c12	none
Cc1ccc(C(=O)NCC(=O)Nc2ccc3c(c2)CCC3)cc1C	none (no result: T cruzi inh, HSF1 activator)
Cc1ccc(S(=O)(=O)c2cc3c(=O)n4ccccc4nc3n(C)c2=N)cc1	CaV13 ICDI inh 80
Cc1ccc(-c2csc(NC(=O)c3cccc(S(=O)(=O)N4CCN(C)CC4)c3)n2)cc1	none
Cc1cc(C(F)F)n2nc(C(=O)Nc3cccc(C(F)(F)F)c3)nc2n1	HSF1 activator 81 (no result: CaV13 ICDI inh)
CC(C)(C)c1ccc(NC(=S)NCc2cccs2)cc1	HSF1 activator 145
C[C@H]1[C@H](c2ccccc2)Oc2cccc(N3CCCC3)c2S(=O)(=O)N1Cc1cccc(F)c1	none (no result: T cruzi inh, HSF1 activator, N-glyco inh, PvdQ acylase, PfHsp90 yeast 2)
Cc1cc(F)ccc1NCc1cc2c(cc1[N+](=O)[O-])OCO2	HSF1 activator 53
CC(C)=C1C2CCC1C1C(=O)N(c3nc(-c4ccccc4)c(C)s3)C(=O)C21 (stereo not given)	HSF1 activator 74
O=C(N[C@H](C(=O)N1CCC[C@H]1C(=O)NCCc1ccccc1Cl)c1ccccc1)c1ccc(Cl)cc1Cl	none (no result: T cruzi inh, HSF1 activator, N-glyco inh, PvdQ acylase, PfHsp90 yeast 2)
Cc1nc(-c2ccccc2)sc1C(=O)NS(=O)(=O)c1ccc(CN2CCN(c3ccccc3)CC2)cc1	none (no result: T cruzi inh, HSF1 activator, N-glyco inh, PvdQ acylase, PfHsp90 yeast 2)
O=C(NCCO)OC1CC2CC1[C@H]1CCCCN1C2=O (stereo not given in full)	none (no result: T cruzi inh, HSF1 activator, N-glyco inh, PvdQ acylase, PfHsp90 yeast 2)
Cc1cc(C)c(-c2csc(NC(=O)COC(=O)c3ccc4c(c3)OCO4)n2)c(C)c1	T cruzi inh 55
O=C(CC1C(=O)N(Cc2ccccc2)C(=S)N1CCN1CCOCC1)Nc1ccc(F)cc1 (stereo not given)	HSF1 activator 61
CCOC(=O)C1(C)CCCN(C(=O)c2cc(OC)c(OC)c(OC)c2)C1 (stereo not given)	none (no result: T cruzi inh, HSF1 activator, PvdQ acylase, PfHsp90 yeast 2)
O=C(C#Cc1ccccc1)c1ccc([N+](=O)[O-])cc1	HSF1 activator 61, PfHsp90 yeast 2 101
COC(=O)C[C@@H]1C[C@@H]2c3cc(NS(=O)(=O)c4ccc(F)cc4)ccc3O[C@@H]2[C@H](CO)O1	none (no result: T cruzi inh, HSF1 activator, PvdQ acylase, PfHsp90 yeast 2)
O=C(c1ccc(Cl)cc1Cl)C1(n2cncn2)Oc2ccccc2C1O (stereo not given)	T cruzi inh 55 (no result: PfHsp90 yeast 2)
Oc1ccc(C2=NN(c3ccccc3)C(c3ccc(F)cc3)C2)cc1 (stereo not given)	PfHsp90 yeast 2 120
Cc1oc2ccc(NS(=O)(=O)c3ccc(C(C)(C)C)cc3)cc2c1C(=O)Nc1ccccc1	HSF1 activator 60.8
CCn1cc(CN2CCCC(C(=O)Nc3cccc(-n4cccn4)c3)C2)cn1 (stereo not given)	none (no result: T cruzi inh, HSF1 activator, PvdQ acylase, PfHsp90 yeast 2)
Clc1ccc(/C=N/Nc2nnc(Cl)c3ccccc23)cc1	HSF1 activator 121
O=C(CN1CCC(c2nc3ccccc3s2)CC1)NCc1cccs1	T cruzi inh 68
CC(C)Cn1c([N+](=O)[O-])nc2c1c(=O)[nH]c(=O)n2C	none
COc1ccc(C(=O)/C=C/c2cc(C(=O)O)cc3c2OCOC3)c(O)c1	HSF1 activator 94.9
CC(=O)N(Cc1ccco1)c1nc(C(=O)Nc2ccc(Cl)cc2)c(C)s1	HSF1 activator 53
NC(N)=N/N=C/c1ccc(Cl)c(Cl)c1	none (no result: PvdQ acylase, PfHsp90 yeast 2)
N#C/C(=C/c1cccnc1)c1ccccc1	none
CN(C)CCNc1ccc(CO)c2oc3ccc(O)cc3c(=O)c12	none (no result: T cruzi inh, HSF1 activator)
Cc1ccc(S(=O)(=O)C[C@@H]2OC[C@H](CO)N2S(=O)(=O)c2ccc(C)cc2)cc1	none (no result: T cruzi inh, HSF1 activator, N-glyco inh, PvdQ acylase, PfHsp90 yeast 2)
O=C(Nc1nc(-c2ccc(S(=O)(=O)N3CCCCCC3)cc2)cs1)c1cccs1	T cruzi inh 70 (no result: PfHsp90 yeast 2)
Cc1cc(C)c(Cc2c(C)nc3c(C(=O)NCc4ccco4)cnn3c2C)c(C)c1	T cruzi inh 59
Nc1[nH]c(C(=O)c2ccccc2)c(-c2ccc(Br)cc2)c1C(=O)c1ccccc1	none (no result: T cruzi inh, HSF1 activator, N-glyco inh, PvdQ acylase, PfHsp90 yeast 2)
CC(=O)/C(=C/c1ccc(N(C)C)cc1)C(=O)c1ccccc1	HSF1 activator 81
O=C(c1cnn2c(C(F)(F)F)cc(-c3ccccc3)nc12)N1CCCc2ccccc21	none
O=C(Cn1ccc([N+](=O)[O-])n1)N1CCCCC1	none
CCOC(=O)c1c(-c2ccccc2)oc2ccc(OCC)cc12	none
CCCN(C)C1CN(Cc2cn(Cc3cccc(Cl)c3)nn2)S(=O)(=O)C1 (stereo not given)	none (no result: T cruzi inh, HSF1 activator, N-glyco inh, PvdQ acylase, PfHsp90 yeast 2)
CC(C)Oc1cc(F)ccc1-c1cc(C(=O)NCCc2ccncc2)[nH]n1	none (no result: T cruzi inh, HSF1 activator, PvdQ acylase, PfHsp90 yeast 2)
CCN(CC)CCCNc1nc2cc(OC)c(OC)cc2c2nc(-c3cccnc3)nn12	none
CCOC(=O)C1=CCN(S(=O)(=O)c2ccc(C)cc2)C1c1ccc(Cl)cc1 (stereo not given)	none (no result: T cruzi inh, HSF1 activator, PvdQ acylase, PfHsp90 yeast 2)
C/C=C/c1c(F)c(F)c(Oc2ccc(C(=O)O)cc2)c(F)c1F	HSF1 activator 124.8
Cc1cccc(Nc2c3c(nc4ccccc24)CCC3)c1	none
Cc1noc(C)c1S(=O)(=O)N(C)C[C@H]1OCc2cnnn2CCCC(=O)N([C@H](C)CO)C[C@H]1C	none (no result: T cruzi inh, HSF1 activator, PvdQ acylase, PfHsp90 yeast 2)
CC(=O)Nc1ccc(CN(C)c2c(C)nc3ccc(C(=O)NC4CCN(Cc5ccccc5)CC4)cn23)cc1	none (no result: T cruzi inh, HSF1 activator, PvdQ acylase, PfHsp90 yeast 2)
O=C(/C=C/c1ccco1)c1ccc(O)cc1	none (no result: N-glyco inh, PvdQ acylase, PfHsp90 yeast 2, CaV13 ICDI inh)
CCc1ccc(C(=O)COC(=O)c2cccs2)cc1	none
COc1ccc(NC(=O)c2[nH]c(C)c(C(C)=O)c2C)cc1Cl	none
O=C(/C=C/c1ccc([N+](=O)[O-])cc1)Oc1ccc(/C=N/NC(=O)c2ccncc2)cc1	T cruzi inh 54.5
O=C(CN1CCN(c2cnn(-c3ccccc3)c(=O)c2Cl)CC1)NC1CCS(=O)(=O)C1 (stereo not given)	none (no result: T cruzi inh, HSF1 activator)
Cc1cccc(/C(N)=N/OC(=O)N2CCOCC2)c1	T cruzi inh 59.9 (no result: CaV13 ICDI inh)
COc1ccc(C2=NN(C(C#N)c3ccc(OC)c(OC)c3)C(c3ccccc3)C2)cc1 (stereo not given)	HSF1 activator 90
CN(CC(=O)Nc1cccc(F)c1)C(=O)c1ccccc1OCC(=O)Nc1cccc(C(F)(F)F)c1	T cruzi inh 61
Cc1ccc(CSc2nnc(SCC(=O)N/N=C/c3c(C)nn(-c4ccccc4)c3C)s2)cc1	HSF1 activator 65
CCCOc1ccc(CNCCCOCC)cc1OC	T cruzi inh 63

Screening data: PubChem, Broad Institute
